Data as given in ChEMBL document CHEMBL1139141, “Structure-based design of benzylamino-acridine compounds as G-quadruplex DNA telomere targeting agents” (Bioorg Med Chem Lett, 2007).

Key:
[1] = species on record: Homo sapiens; test: Effect on human G-quadruplex DNA stability by FRET assay
Outline: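 Oligonucleotide F21T (21-mer d[GGG(TTAGGG)3], donor–acceptor end-labelled) annealed at 400 nM in 50 mM KCl, 10 mM cacodylic acid pH 7.4 (92° 2 min, cooled over 4 h); 200 nM final with ligand 0.10–10.00 µM. Fluorescence read at 0.5° steps, 30–100° at 1°/min, excitation 450–495, detection 515–545 nm; ΔTm from melting, triplicate.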

[2] = biological target: Telomerase reverse transcriptase (Homo sapiens, UniProt O14746); test: Inhibition of human telomerase by TRAP assay
Outline: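 Modified TRAP using A2780 ovarian carcinoma cell extract (1 µg protein) in 20 mM Tris-HCl pH 8.3, 68 mM KCl, 1.5 mM MgCl2, 1 mM EGTA, 0.05% Tween 20, 125 µM dNTPs, TS primer; 10 min at 30° with or without drug, heat-inactivated, then ACX primer PCR, 33 cycles. SYBR Green-stained PAGE products quantified by fluorescence; telEC50, triplicate.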

[3] = test system: DU-145; test: Growth inhibition of human DU145 cells by SRB assay; type: functional, cell-based
[4] = test system: MCF7; test: Growth inhibition of human MCF7 cells by SRB assay; type: functional, cell-based
[5] = test system: A549; test: Growth inhibition of human A549 cells by SRB assay; type: functional, cell-based

Sequence of Telomerase reverse transcriptase (O14746 whole entry): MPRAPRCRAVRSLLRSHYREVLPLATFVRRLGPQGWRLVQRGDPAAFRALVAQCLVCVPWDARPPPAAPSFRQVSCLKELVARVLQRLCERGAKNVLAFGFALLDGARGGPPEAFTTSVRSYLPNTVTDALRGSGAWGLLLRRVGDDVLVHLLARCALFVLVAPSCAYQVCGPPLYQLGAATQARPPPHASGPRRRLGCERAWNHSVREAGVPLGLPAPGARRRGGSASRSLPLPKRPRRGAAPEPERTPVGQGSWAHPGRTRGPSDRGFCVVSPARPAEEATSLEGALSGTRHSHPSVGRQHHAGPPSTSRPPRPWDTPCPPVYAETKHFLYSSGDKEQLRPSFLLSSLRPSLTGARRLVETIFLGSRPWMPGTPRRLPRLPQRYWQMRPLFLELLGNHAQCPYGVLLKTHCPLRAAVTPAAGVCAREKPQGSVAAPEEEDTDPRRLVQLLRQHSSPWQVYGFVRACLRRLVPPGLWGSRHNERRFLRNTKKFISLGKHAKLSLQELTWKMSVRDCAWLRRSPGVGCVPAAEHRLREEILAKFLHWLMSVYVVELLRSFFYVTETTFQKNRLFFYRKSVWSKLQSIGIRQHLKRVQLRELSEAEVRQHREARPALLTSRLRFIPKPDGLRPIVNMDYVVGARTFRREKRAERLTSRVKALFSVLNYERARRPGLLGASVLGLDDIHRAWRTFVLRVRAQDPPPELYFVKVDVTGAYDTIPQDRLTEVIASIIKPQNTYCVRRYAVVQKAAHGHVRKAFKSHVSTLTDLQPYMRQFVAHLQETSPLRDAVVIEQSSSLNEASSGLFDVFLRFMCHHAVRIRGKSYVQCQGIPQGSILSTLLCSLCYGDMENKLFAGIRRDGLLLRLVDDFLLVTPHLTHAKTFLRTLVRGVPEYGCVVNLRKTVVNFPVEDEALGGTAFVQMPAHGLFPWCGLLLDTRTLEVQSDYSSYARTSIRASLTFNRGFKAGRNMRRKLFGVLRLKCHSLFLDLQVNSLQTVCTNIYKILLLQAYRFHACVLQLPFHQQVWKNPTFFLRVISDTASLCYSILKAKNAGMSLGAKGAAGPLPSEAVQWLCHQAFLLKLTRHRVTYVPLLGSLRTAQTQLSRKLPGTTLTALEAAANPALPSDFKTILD

ΔTm [1]	EC50 [2]	IC50 [3]	IC50 [4]	IC50 [5]	Structure (SMILES)
32.5 °C	350 nM	10400 nM	3720 nM	4570 nM	COc1cc(CNc2c3ccc(NC(=O)CCN4CCCC4)cc3nc3cc(NC(=O)CCN4CCCC4)ccc23)cc(OC)c1
29.5 °C	1000 nM	10000 nM	3000 nM	1190 nM	Cc1cccc(CNc2c3ccc(NC(=O)CCN4CCCC4)cc3nc3cc(NC(=O)CCN4CCCC4)ccc23)c1
31 °C	230 nM	770 nM	460 nM	500 nM	Cc1cccc(CNc2c3ccc(NC(=O)CCN4CCCCC4)cc3nc3cc(NC(=O)CCN4CCCCC4)ccc23)c1
27.5 °C	860 nM	2610 nM	1070 nM	6300 nM	O=C(CCN1CCCC1)Nc1ccc2c(NCc3cc(C(F)(F)F)cc(C(F)(F)F)c3)c3ccc(NC(=O)CCN4CCCC4)cc3nc2c1
30.5 °C	240 nM	2530 nM	1000 nM	2000 nM	O=C(CCN1CCCC1)Nc1ccc2c(NCc3cc(F)cc(C(F)(F)F)c3)c3ccc(NC(=O)CCN4CCCC4)cc3nc2c1
21 °C	360 nM	2570 nM	540 nM	2000 nM	CN(C)c1ccc(Nc2c3ccc(NC(=O)CCN4CCCCC4)cc3nc3cc(NC(=O)CCN4CCCCC4)ccc23)cc1
26.5 °C	880 nM	2250 nM	520 nM	1200 nM	O=C(CCN1CCCCC1)Nc1ccc2c(NCc3ccc(F)c(F)c3)c3ccc(NC(=O)CCN4CCCCC4)cc3nc2c1
29.5 °C	30 nM	9750 nM	2260 nM	2110 nM	O=C(CCN1CCCC1)Nc1ccc2c(NCc3ccc(F)c(F)c3)c3ccc(NC(=O)CCN4CCCC4)cc3nc2c1
30 °C	440 nM	470 nM	200 nM	370 nM	COc1cc(CNc2c3ccc(NC(=O)CCN4CCCCC4)cc3nc3cc(NC(=O)CCN4CCCCC4)ccc23)cc(OC)c1
28 °C	120 nM	2300 nM	2530 nM	2420 nM	CN(C)c1ccc(Nc2c3ccc(NC(=O)CCN4CCCC4)cc3nc3cc(NC(=O)CCN4CCCC4)ccc23)cc1
24 °C	390 nM	630 nM	580 nM	570 nM	Cc1cccc(CNc2c3ccc(NC(=O)CCN4CCC(C)CC4)cc3nc3cc(NC(=O)CCN4CCC(C)CC4)ccc23)c1
